Experimental data from ChEMBL document CHEMBL1136228 (Bioorg Med Chem Lett, 2003).
“And” between values parts separate entries of the source, which are not always exact repeats. Identical values can stand only once.

Assays:
[1] = molecular target: T1, Peroxisome proliferator-activated receptor alpha (Homo sapiens, UniProt Q07869)
T1 sequence (Q07869 whole entry): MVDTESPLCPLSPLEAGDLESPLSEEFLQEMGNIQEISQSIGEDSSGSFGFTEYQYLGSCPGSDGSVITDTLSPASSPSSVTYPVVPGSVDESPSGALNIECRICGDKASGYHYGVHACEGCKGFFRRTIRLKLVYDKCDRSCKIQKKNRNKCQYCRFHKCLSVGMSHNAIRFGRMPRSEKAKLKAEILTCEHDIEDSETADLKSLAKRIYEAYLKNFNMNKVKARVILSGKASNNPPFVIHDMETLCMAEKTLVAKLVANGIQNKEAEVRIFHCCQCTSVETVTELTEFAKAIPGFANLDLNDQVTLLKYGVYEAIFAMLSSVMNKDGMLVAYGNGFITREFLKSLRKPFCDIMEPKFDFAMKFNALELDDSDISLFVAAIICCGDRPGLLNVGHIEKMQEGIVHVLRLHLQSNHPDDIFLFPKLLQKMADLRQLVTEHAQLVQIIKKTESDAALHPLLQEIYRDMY

[2] = molecular target: T2, Peroxisome proliferator-activated receptor gamma (Homo sapiens, UniProt P37231)
T2 sequence (P37231 whole entry): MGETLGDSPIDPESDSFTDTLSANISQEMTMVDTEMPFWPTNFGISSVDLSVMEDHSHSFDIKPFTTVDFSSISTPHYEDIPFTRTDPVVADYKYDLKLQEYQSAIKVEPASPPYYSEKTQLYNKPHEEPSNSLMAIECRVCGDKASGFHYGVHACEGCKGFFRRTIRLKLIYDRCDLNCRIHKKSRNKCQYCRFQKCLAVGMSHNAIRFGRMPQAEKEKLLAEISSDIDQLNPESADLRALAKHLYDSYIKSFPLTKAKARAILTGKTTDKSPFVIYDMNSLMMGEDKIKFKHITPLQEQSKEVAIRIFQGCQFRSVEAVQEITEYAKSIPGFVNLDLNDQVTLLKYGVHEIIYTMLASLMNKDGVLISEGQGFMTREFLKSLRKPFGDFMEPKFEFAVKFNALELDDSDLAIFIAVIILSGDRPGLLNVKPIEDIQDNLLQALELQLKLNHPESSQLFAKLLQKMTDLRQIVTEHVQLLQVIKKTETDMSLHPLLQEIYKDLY

[3] = molecular target: T1, Peroxisome proliferator-activated receptor alpha; assay: Binding affinity towards peroxisome proliferator activated receptor alpha (PPAR alpha); Not active
Outline: (§1)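 Scintillation proximity (SPA) radioligand binding assay run at 15 C. The IC50 is converted to an apparent Ki with the Cheng-Prusoff equation.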

[4] = molecular target: T2, Peroxisome proliferator-activated receptor gamma; assay: Binding affinity towards peroxisome proliferator activated receptor gamma (PPAR gamma); Not active
Outline: as §1

[5] = molecular target: T1, Peroxisome proliferator-activated receptor alpha; assay: Binding affinity towards human peroxisome proliferator activated receptor gamma (PPAR alpha) by HTRF assay; Weakly active
[6] = tested on: Mus musculus; assay: Fasting plasma glucose levels after 30 mg/kg peroral administration in db/db Mouse; format: functional; details: route oral
Outline: (§2)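 db/db (lepr db-3J/lepr db-3J) mice dosed orally once daily for 11 days; fasting plasma glucose measured at day 11. Correction is expressed as mean glucose lowering, as a percentage of the difference between vehicle-treated db/db and lean control mice.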

[7] = molecular target: T2, Peroxisome proliferator-activated receptor gamma; remark: listed apart in the source
[8] = molecular target: T1, Peroxisome proliferator-activated receptor alpha; remark: listed apart in the source
[9] = tested on: Rattus norvegicus; assay: Brown adipose tissue weight in Sprague-Dawley rat after 30 mg/kg peroral administration; details: route oral
[10] = tested on: Rattus norvegicus; assay: Heart weight of Sprague-Dawley rat after 30 mg/kg peroral administration; details: route oral
[11] = tested on: Rattus norvegicus; assay: Triglyceride change in Sprague-Dawley rat after 30 mg/kg peroral administration; details: route oral
[12] = tested on: Rattus norvegicus; assay: Body weight of Sprague-Dawley rat after 30 mg/kg peroral administration; details: route oral
[13] = tested on: Rattus norvegicus; assay: Total Cholesterol change in Sprague-Dawley rat after 30 mg/kg peroral administration; details: route oral
[14] = molecular target: T1, Peroxisome proliferator-activated receptor alpha; assay: Binding affinity towards human peroxisome proliferator activated receptor alpha (PPAR alpha) by HTRF assay; Not active
[15] = tested on: Mus musculus; assay: Fasting plasma glucose level after 10 mg/kg peroral administration in db/db Mouse; format: functional; details: route oral
Outline: as §2

[16] = tested on: Mus musculus; assay: Fasting plasma glucose levels after 3 mg/kg peroral administration in db/db Mouse; format: functional; details: route oral
Outline: as §2

[17] = tested on: Rattus norvegicus; assay: Total Cholesterol change in Sprague-Dawley rat after 150 mg/kg peroral administration; details: route oral
[18] = tested on: Rattus norvegicus; assay: Brown adipose tissue weight in Sprague-Dawley rat after 150 mg/kg peroral administration; details: route oral
[19] = tested on: Rattus norvegicus; assay: Triglyceride change in Sprague-Dawley rat after 150 mg/kg peroral administration; details: route oral
[20] = tested on: Rattus norvegicus; assay: Heart weight of Sprague-Dawley rat after 150 mg/kg peroral administration; details: route oral
[21] = molecular target: T1, Peroxisome proliferator-activated receptor alpha; assay: Binding affinity towards human peroxisome proliferator activated receptor alpha (PPAR alpha) by HTRF assay; Weakly active
[22] = tested on: Mus musculus; assay: Fasting plasma glucose levels after 150 mg/kg peroral administration in db/db Mouse; format: functional; details: route oral
Outline: as §2

[23] = tested on: Rattus norvegicus; assay: Body weight of Sprague-Dawley rat after 150 mg/kg peroral administration; details: route oral
[24] = molecular target: T2, Peroxisome proliferator-activated receptor gamma; assay: Binding affinity towards peroxisome proliferator activated receptor gamma (PPAR gamma); weakly active
[25] = tested on: Mus musculus; assay: Fasting plasma glucose levels after 5 mg/kg peroral administration in db/db Mouse; format: functional; details: route oral
Outline: as §2

[26] = tested on: Mus musculus; assay: Fasting plasma glucose levels after 15 mg/kg peroral administration in db/db Mouse; format: functional; details: route oral
Outline: as §2

Ki [2]	SMILES	Ki [1]	EC50 [7]	EC50 [8]	BAT weight [9]	Heart weight [10]	Change [11]	Body weight [12]	Change [13]	other results
5940 nM	CCCc1cc(C(=O)OC)cc(C)c1OC(C(=O)O)c1ccccc1 (configuration not stated)	28 nM	–	–	–	–	–	–	–	–
–	Cc1cccc(Nc2cc(Cl)nc(SCC(=O)O)n2)c1C [PIRINIXIC ACID]	–	–	–	–	–	–	–	–	Ki [3]: Not Active; Ki [4]: Not Active; EC50 [5]: Partially active; FPG correction [6]: 20%
2680 nM	CCCc1cc2c(CC)noc2c(CCC)c1OC(C(=O)O)c1ccccc1 (configuration not stated)	61 nM	560 nM	80 nM	–	–	–	–	–	–
985 nM	CCCc1c(O)c(C(=O)CC)cc(Cl)c1OC(C(=O)O)c1ccccc1 (configuration not stated)	293 nM	3760 nM	804 nM	–	–	–	–	–	–
–	CN(CCOc1ccc(CC2SC(=O)NC2=O)cc1)c1ccccn1.O=C(O)/C=C\C(=O)O (configuration not stated) [ROSIGLITAZONE MALEATE]	–	–	–	–	–	–	–	1%	BAT weight ([9]; 30 mg/kg): 0.74 g and 0.63 g; Ki [3]: Not Active; Ki [14]: Not Active; Body weight ([12]; 30 mg/kg): 310 g and 322 g
–	CCCc1cc2c(C(F)(F)F)noc2c(CCC)c1OC(C(=O)O)c1ccc(C(C)C)cc1 (configuration not stated)	–	–	–	–	–	–	–	–	FPG correction [15]: 61%; FPG correction [16]: 31%
–	CC(C)(Oc1ccc(C(=O)c2ccc(Cl)cc2)cc1)C(=O)O [FENOFIBRIC ACID]	35000 nM	–	–	–	–	–	–	–	Change [17]: -18%; Ki [4]: Not Active; BAT weight [18]: 0.33 g; Change [19]: -23%; Heart weight [20]: 1.18 g; Ki [21]: Partially active; FPG correction [22]: 17%; Body weight [23]: 308 g
–	CCCc1c(OC(C(=O)O)c2ccccc2)c(Cl)cc2c(CC)noc12 (configuration not stated)	38 nM	1120 nM	162 nM	0.34 g	1.22 g	-11%	312 g	-9%	Ki [24]: Partially active; FPG correction [25]: 10%; FPG correction [26]: 47%

SMILES	Ki [2]	Ki [1]	EC50 [7]	EC50 [8]	BAT weight [9]	Heart weight [10]	Change [11]	Body weight [12]	Change [13]	other results
CCCc1cc2c(C(F)(F)F)noc2c(CCC)c1OC(C(=O)O)c1ccc(OCc2ccccn2)cc1 (configuration not stated)	268 nM	64 nM	47 nM	19 nM	0.42 g	1.15 g	-47%	297 g	-38%	FPG correction ([6]; 30 mg/kg): 90% and 51%
CCCc1cc2c(C(F)(F)F)noc2c(CCC)c1OC(C(=O)O)c1ccc(Cl)cc1 (configuration not stated)	175 nM	105 nM	110 nM	10 nM	0.22 g	1.17 g	-56%	297 g	-23%	FPG correction [15]: 74%; FPG correction [16]: 31%
